In ChEMBL document CHEMBL1138759, “Nonpeptide alphavbeta3 antagonists. Part 11: discovery and preclinical evaluation of potent alphavbeta3 antagonists for the prevention and treatment of osteoporosis” (J Med Chem, 2004):

Tests used:
[1] = Bioavailability in dog (dose 0.2 mg/kg i.v. and 1 mg/kg p.o.); assay type: ADME, organism-based, Canis lupus familiaris; conditions: in vivo, po
Method in brief: (§1)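 Dogs given compound in water at 0.2 mpk iv and 1 mpk po; oral bioavailability, plasma clearance and plasma half-life derived from plasma levels.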

[2] = Partition coefficient (logP); assay type: physicochemical; conditions: octanol/water
Method in brief: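 log P measured as partition between octanol and pH 7.4 buffer.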

[3] = Clearance value in dog at 0.2 mg/kg dose in intravenous and 1 mg/kg of peroral; assay type: ADME, organism-based, Canis lupus familiaris; conditions: in vivo; method in brief: as §1
[4] = h-Protein binding value of the compound; assay type: ADME; set-up: concentration or dose not given beside the values; conditions: human
Method in brief: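 Binding in human plasma determined by high-throughput ultrafiltration of diluted plasma in pH 7.4 buffer.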

Integrin alpha-V/beta-3 = Integrin alpha-V/beta-3 (Homo sapiens, UniProt P05106+P06756); assay: Inhibitory activity against alpha v beta-3 receptor using scintillation proximity assay (SPAV3); assay type: protein-complex assay
[5] = Half life in dog at 0.2 mg/kg dose in intravenous and 1 mg/kg of peroral; assay type: ADME, organism-based, Canis lupus familiaris; conditions: in vivo; method in brief: as §1
[6] = Clearance value in monkey at 0.2 mg/kg dose in intravenous and 1 mg/kg of peroral; assay type: ADME, organism-based; conditions: cercopithecidae, in vivo
[7] = Bioavailability in rat (dose 0.5 mg/kg i.v. 1 mg/kg of p.o.); assay type: ADME, organism-based; conditions: in vivo, po
[8] = Clearance value in rat at 0.5 mg/kg dose in intravenous and 1 mg/kg of peroral; assay type: ADME, organism-based; conditions: in vivo
Rattus norvegicus [9] = assay: Effect on distal femoral metaphysis (DFM)-bone mineral density (BMD) in ovariectomized female rats; OVX + 5e dosed orally 30 mg/kg/d; conditions: route oral
[10] = Half life in rat at 0.5 mg/kg dose in intravenous and 1 mg/kg of peroral; assay type: ADME, organism-based; conditions: in vivo
[11] = Half life in monkey at 0.2 mg/kg dose in intravenous and 1 mg/kg of peroral; assay type: ADME, organism-based; conditions: cercopithecidae, in vivo
Rattus norvegicus [12] = assay: Effect on distal femoral metaphysis (DFM)-bone mineral density (BMD) in ovariectomized female rats; OVX + 5e dosed orally 20 mg/kg/d; conditions: route oral
[13] = Bioavailability in monkey (dose 0.2 mg/kg i.v. and 1 mg/kg p.o.); assay type: ADME, organism-based; conditions: cercopithecidae, in vivo, po
Rattus norvegicus [14] = assay: Effect on distal femoral metaphysis (DFM)-bone mineral density (BMD) in ovariectomized female rats; OVX + 5f dosed orally 3 mg/kg; assay type: functional; conditions: route oral
Method in brief: (§2)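 Female rats ovariectomized, then dosed orally q.d. at 1, 3 or 10 mg/kg starting within 24 h, for 28 days. Comparators were sham-operated rats, OVX rats on vehicle, and OVX rats on alendronate 0.003 mg/kg/d s.c. BMD (mg/cm2) measured at the distal femoral metaphysis, given as mean ± SEM. Groups compared by Kruskal–Wallis ANOVA with Student–Newman–Keuls post-hoc test.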

Rattus norvegicus [15] = assay: Effect on distal femoral metaphysis (DFM)-bone mineral density (BMD) in ovariectomized female rats; OVX + 5f dosed orally 1 mg/kg; assay type: functional; conditions: route oral; method in brief: as §2
Rattus norvegicus [16] = assay: Effect on distal femoral metaphysis (DFM)-bone mineral density (BMD) in ovariectomized female rats; OVX + 5f dosed orally 10 mg/kg; assay type: functional; conditions: route oral; method in brief: as §2

Chain of Integrin alpha-V/beta-3 (P05106 27-788 limits assumed): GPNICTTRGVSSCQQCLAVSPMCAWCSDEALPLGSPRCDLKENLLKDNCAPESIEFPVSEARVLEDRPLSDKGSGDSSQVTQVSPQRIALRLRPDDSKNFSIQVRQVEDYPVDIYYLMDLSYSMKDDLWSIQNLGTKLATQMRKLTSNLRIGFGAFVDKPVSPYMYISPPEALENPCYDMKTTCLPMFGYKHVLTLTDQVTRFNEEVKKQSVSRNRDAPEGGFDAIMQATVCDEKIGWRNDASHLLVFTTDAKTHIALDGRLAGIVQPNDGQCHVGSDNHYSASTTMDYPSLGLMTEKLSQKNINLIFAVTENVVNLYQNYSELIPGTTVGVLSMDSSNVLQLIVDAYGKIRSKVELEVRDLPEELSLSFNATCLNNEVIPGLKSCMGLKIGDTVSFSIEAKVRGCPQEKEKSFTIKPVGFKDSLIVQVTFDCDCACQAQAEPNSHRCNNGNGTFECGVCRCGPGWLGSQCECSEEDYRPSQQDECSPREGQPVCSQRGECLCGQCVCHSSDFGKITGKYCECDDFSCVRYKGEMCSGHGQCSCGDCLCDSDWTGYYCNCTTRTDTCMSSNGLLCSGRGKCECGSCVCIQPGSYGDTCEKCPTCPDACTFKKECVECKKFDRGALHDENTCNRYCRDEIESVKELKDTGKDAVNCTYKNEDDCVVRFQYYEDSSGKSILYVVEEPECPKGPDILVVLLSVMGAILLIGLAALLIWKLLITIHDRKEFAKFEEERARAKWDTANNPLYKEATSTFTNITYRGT
Chain of Integrin alpha-V/beta-3 (P06756 31-889 limits assumed): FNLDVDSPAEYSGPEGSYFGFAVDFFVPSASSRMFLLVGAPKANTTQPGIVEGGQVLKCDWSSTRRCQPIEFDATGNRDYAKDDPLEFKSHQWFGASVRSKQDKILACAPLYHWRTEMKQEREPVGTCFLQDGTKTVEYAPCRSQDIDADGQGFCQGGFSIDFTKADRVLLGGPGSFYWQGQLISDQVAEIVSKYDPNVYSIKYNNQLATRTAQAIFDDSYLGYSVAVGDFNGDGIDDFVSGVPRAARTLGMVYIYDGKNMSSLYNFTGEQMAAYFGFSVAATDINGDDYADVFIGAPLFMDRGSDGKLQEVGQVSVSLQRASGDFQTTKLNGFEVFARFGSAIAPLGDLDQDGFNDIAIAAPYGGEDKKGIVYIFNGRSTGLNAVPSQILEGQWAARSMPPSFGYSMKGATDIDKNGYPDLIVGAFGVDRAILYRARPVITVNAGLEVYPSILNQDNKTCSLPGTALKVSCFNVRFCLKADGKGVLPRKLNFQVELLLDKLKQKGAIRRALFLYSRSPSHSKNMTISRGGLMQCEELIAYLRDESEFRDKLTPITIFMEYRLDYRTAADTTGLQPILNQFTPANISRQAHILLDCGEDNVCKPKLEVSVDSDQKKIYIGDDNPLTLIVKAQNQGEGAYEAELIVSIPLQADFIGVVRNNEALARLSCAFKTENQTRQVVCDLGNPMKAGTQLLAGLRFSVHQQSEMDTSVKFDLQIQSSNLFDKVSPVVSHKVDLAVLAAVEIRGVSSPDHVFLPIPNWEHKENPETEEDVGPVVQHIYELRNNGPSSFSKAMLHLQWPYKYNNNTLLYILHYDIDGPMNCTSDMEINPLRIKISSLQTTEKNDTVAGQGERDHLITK
Chain of Integrin alpha-V/beta-3 (P06756 891-1048 limits assumed): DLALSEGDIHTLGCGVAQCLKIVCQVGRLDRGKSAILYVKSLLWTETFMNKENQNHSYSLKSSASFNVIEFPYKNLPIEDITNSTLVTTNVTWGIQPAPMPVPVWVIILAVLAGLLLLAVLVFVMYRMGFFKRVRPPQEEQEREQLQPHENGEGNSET

Row | SMILES | bioavailability [1] [%] | logP ([2]; read-out: logP) | clearance [3] [mL/min/kg] | Activity [4] [%] | IC50 (Integrin alpha-V/beta-3) [pM] | half-life [5] [h] | also measured
1 | O=C(O)CC(NC(=O)CCCCc1ccc2c(n1)NCCC2)c1cncnc1 (stereo not drawn) | 10 | -1.2 | 26 | 44 | – | – | –
2 | COc1ccc([C@@H](CCCCCCc2ccc3c(n2)NCCC3)CC(=O)O)cn1 | 49 | – | 5.1 | 99.5 | 650 | 9.5 | logP [2]: 1.67
3 | O=C(O)CC(/C=C/CCCCc1ccc2c(n1)NCCC2)c1cccc(F)c1 (stereo not drawn) | – | – | – | – | 7200 | – | –
4 | COc1ncc([C@@H](CCCCCCc2ccc3c(n2)NCCC3)CC(=O)O)cn1 | 100 | 0.65 | 4.3 | 97 | 110 | 6.8 | –
5 | O=C(O)C[C@H](CCCCCCc1ccc2c(n1)NCCC2)c1cncnc1 | 66 | 0.1 | 3.9 | 94 | 70 | 6.4 | clearance [6]: 19 mL/min/kg; bioavailability [7]: 45%; clearance [8]: 30 mL/min/kg; DFM (Rattus norvegicus [9]): 153.2 mg/cm2; half-life [10]: 4.5 h; half-life [11]: 2.3 h; DFM (Rattus norvegicus [12]): 150.8 mg/cm2; bioavailability [13]: 46%
6 | Cc1ncc([C@@H](CCCCCCc2ccc3c(n2)NCCC3)CC(=O)O)cn1 | 83 | 0.43 | 2.5 | 96 | 80 | 9.5 | clearance [6]: 4.5 mL/min/kg; bioavailability [7]: 100%; DFM (Rattus norvegicus [14]): 173 mg/cm2; DFM (Rattus norvegicus [15]): 158.3 mg/cm2; clearance [8]: 3.6 mL/min/kg; DFM (Rattus norvegicus [16]): 176 mg/cm2; half-life [10]: 5.1 h; half-life [11]: 17 h; bioavailability [13]: 75%
7 | O=C(O)CC(CCCCCCc1ccc2c(n1)NCCC2)c1cccc(F)c1 (stereo not drawn) | – | – | – | – | 930 | – | –
8 | O=C(O)C[C@H](CCCCCCc1ccc2c(n1)NCCC2)c1cnc2ccccc2c1 | 65 | 2.39 | 3 | > 99.9 | 200 | 5 | –
9 | CC(C)c1ncc([C@@H](CCCCCCc2ccc3c(n2)NCCC3)CC(=O)O)cn1 | – | 1.32 | – | 99 | 520 | – | –
10 | O=C(O)C[C@H](CCCCCCc1ccc2c(n1)NCCC2)c1ccc2c(c1)OCC2 | > 99 | 2.39 | 7.9 | 99.9 | 210 | 5.8 | –
11 | O=C(O)C[C@H](NC(=O)CCCCc1ccc2c(n1)NCCC2)c1cccc(F)c1 | – | – | – | – | 27700 | – | –
